Experiments:
[1] = target: T1, 5-hydroxytryptamine receptor 6 (Homo sapiens, UniProt P50406); experiment: Inhibition of [3H]LSD binding to human recombinant 5HT6 receptor expressed in HEK293 cells at 100 nM after 60 mins by liquid scintillation counting; format: cell-based
Outline: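 Single-point competition at 100 nM test compound against [3H]-LSD on membranes from HEK-293 cells expressing recombinant human 5-HT6 receptor. Percent inhibition of radioligand binding reported.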

[2] = target: T1, 5-hydroxytryptamine receptor 6; experiment: Antagonist activity at human 5HT6 receptor expressed in HEK293F cells assessed as inhibition of 5-HT-stimulated cAMP production at […] after 30 mins by HTRF assay relative to (+/-)-6-chloro-N-(3-(1-methylpyrrolidin-3-yl)-1H-inden-5-yl)imidazo[2,1-b]thiazole-5-sulfonamide; format: functional, cell-based
[3] = target: T2, Adrenergic receptor alpha-2 (Homo sapiens, UniProt P08913+P18825+P18089); experiment: Inhibition of human alpha 2 adrenoceptor
T2 sequence (P08913 whole entry): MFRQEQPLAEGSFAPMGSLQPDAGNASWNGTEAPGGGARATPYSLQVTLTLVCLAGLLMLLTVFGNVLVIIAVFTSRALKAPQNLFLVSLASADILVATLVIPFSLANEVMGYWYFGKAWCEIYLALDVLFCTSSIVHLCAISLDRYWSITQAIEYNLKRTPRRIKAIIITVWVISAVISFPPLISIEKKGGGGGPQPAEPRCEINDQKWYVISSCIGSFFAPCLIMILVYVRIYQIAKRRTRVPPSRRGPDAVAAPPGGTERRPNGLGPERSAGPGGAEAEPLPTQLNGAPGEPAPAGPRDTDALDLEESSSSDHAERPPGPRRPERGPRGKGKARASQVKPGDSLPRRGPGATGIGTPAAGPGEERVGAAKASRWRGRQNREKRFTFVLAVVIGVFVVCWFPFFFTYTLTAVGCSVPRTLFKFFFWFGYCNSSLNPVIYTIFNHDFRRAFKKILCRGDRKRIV
T2 sequence (P18825 whole entry): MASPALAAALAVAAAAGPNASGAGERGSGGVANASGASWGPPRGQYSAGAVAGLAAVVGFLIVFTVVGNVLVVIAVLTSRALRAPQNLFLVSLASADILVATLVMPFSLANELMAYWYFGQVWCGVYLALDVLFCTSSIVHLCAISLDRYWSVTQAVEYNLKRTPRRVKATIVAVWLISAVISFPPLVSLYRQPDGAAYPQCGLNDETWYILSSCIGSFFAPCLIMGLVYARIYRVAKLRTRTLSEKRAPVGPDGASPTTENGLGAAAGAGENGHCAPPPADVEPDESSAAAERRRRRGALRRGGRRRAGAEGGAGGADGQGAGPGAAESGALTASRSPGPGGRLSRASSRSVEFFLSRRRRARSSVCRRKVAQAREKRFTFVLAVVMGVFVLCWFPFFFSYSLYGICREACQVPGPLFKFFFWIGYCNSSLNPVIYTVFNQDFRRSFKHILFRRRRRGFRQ
T2 sequence (P18089 whole entry): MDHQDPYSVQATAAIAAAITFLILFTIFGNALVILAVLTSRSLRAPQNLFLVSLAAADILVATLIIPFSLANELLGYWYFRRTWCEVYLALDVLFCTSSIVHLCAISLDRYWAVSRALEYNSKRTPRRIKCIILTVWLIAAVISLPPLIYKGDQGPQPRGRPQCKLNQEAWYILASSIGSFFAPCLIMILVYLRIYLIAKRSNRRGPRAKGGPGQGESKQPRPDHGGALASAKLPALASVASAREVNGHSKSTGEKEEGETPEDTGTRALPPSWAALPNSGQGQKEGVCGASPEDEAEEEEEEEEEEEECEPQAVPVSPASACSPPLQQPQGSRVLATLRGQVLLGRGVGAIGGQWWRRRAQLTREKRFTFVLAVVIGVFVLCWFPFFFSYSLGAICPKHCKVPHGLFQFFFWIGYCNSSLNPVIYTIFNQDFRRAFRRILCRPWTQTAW

[4] = target: T3, 5-hydroxytryptamine receptor 1A (Homo sapiens, UniProt P08908); experiment: Inhibition of human 5HT1A receptor
T3 sequence (P08908 whole entry): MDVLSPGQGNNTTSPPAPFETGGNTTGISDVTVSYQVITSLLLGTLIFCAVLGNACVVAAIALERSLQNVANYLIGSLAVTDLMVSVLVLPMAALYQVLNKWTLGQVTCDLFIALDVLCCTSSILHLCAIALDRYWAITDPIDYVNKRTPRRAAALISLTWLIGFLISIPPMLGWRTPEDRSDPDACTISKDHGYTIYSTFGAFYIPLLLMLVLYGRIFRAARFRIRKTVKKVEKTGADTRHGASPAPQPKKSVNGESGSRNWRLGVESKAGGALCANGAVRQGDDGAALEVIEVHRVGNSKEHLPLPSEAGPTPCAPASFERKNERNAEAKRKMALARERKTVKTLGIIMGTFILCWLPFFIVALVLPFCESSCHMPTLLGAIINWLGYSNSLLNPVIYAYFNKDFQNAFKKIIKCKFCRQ

[5] = target: T1, 5-hydroxytryptamine receptor 6; experiment: Displacement of [3H]LSD from human recombinant 5HT6 receptor expressed in HEK293 cells after 60 mins by liquid scintillation counting; format: cell-based
Outline: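 Competition binding on membranes from HEK-293 cells expressing recombinant human 5-HT6 receptor, with [3H]-LSD as radioligand. […] Values are mean ± SEM of three experiments.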

[6] = target: T1, 5-hydroxytryptamine receptor 6; experiment: Antagonist activity at human 5HT6 receptor expressed in HEK293F cells assessed as inhibition of 5-HT-stimulated cAMP production after 30 mins by HTRF assay; format: functional, cell-based
Outline: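 HEK-293F cells stably expressing human 5-HT6 receptor. Compounds were tested against 5-HT-stimulated cAMP production, with cAMP read by homogeneous time-resolved fluorescence (HTRF). Antagonism expressed as Imax and IC50. Data are mean ± SEM of three experiments.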

[7] = target: T1, 5-hydroxytryptamine receptor 6; experiment: Displacement of [3H]LSD from human cloned 5HT6 receptor expressed in human HeLa cells; format: cell-based
[8] = target: T4, Adrenergic receptor alpha-1 (Rattus norvegicus, UniProt P15823+P23944+P43140); experiment: Inhibition of rat alpha 1 adrenoceptor
T4 sequence (P15823 whole entry): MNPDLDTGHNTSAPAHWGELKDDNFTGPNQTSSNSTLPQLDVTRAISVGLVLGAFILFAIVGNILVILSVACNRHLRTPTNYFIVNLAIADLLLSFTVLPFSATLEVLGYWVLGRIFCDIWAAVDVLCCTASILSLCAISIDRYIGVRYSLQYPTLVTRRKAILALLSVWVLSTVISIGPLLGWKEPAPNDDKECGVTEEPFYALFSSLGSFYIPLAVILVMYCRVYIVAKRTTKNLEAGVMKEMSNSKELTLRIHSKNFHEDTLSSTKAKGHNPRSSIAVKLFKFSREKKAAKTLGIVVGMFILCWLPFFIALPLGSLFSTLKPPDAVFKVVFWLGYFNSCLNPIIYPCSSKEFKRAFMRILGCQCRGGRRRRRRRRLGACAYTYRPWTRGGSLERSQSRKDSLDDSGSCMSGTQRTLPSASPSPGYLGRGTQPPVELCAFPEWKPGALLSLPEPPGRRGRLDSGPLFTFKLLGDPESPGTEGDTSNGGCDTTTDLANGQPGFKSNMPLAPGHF
T4 sequence (P23944 whole entry): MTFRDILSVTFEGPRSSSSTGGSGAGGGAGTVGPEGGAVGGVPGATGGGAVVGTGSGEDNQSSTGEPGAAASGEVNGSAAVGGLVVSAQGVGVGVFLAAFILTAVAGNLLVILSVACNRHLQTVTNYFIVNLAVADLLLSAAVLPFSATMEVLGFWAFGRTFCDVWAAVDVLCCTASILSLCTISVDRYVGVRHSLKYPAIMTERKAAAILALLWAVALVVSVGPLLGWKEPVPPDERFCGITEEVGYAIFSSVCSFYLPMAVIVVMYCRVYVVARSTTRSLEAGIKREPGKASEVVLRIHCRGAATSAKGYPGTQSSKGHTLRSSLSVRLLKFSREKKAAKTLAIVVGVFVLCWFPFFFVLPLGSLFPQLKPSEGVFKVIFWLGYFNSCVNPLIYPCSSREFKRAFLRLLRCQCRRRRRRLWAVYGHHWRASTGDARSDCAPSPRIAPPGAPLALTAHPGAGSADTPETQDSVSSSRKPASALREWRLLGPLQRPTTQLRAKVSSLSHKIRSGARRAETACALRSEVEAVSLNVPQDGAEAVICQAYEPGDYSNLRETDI
T4 sequence (P43140 whole entry): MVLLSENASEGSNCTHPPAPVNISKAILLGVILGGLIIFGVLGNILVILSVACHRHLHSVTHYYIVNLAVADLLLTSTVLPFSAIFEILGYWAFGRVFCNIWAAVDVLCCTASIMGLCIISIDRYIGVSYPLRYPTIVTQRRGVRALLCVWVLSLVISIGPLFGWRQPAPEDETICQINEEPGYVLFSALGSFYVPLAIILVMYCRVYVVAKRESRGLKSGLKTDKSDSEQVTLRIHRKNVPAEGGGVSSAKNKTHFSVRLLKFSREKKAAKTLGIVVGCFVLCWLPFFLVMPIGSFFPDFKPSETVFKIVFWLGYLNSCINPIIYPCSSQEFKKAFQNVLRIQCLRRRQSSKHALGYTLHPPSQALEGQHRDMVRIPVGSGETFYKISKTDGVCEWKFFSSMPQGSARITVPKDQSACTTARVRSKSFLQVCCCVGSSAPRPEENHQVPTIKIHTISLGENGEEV

[9] = target: T5, 5-hydroxytryptamine receptor 2C (Homo sapiens, UniProt P28335); experiment: Inhibition of human 5HT2C receptor
T5 sequence (P28335 whole entry): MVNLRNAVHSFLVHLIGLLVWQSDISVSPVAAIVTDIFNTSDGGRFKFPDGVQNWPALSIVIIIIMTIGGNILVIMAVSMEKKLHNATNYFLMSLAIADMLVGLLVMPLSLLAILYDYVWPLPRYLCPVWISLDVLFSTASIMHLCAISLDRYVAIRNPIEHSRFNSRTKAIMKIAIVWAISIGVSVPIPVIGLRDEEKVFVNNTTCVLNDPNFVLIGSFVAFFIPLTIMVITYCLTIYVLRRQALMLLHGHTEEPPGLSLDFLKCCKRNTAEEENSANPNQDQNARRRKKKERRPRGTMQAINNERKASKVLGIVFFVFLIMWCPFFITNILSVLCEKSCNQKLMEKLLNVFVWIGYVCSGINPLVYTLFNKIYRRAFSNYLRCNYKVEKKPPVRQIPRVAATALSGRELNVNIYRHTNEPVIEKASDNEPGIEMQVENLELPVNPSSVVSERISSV

[10] = target: Sodium-dependent serotonin transporter (Homo sapiens, UniProt P31645); experiment: Inhibition of human SERT
Chain of Sodium-dependent serotonin transporter (P31645 whole entry): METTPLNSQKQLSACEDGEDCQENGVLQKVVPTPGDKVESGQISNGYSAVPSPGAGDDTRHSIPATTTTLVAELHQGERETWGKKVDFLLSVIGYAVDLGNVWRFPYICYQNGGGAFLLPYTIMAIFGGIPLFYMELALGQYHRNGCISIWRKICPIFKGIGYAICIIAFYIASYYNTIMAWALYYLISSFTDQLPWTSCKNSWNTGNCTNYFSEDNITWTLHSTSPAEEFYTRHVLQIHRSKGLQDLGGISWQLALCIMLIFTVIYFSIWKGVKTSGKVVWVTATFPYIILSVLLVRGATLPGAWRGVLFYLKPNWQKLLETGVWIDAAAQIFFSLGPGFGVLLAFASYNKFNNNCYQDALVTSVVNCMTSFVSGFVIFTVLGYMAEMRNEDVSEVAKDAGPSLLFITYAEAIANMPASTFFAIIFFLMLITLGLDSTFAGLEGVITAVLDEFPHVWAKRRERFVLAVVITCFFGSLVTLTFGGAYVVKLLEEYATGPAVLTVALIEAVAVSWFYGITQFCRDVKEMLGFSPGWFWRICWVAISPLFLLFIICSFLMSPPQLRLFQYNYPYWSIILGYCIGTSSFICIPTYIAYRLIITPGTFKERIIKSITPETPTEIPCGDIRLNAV

T1 sequence (P50406 whole entry): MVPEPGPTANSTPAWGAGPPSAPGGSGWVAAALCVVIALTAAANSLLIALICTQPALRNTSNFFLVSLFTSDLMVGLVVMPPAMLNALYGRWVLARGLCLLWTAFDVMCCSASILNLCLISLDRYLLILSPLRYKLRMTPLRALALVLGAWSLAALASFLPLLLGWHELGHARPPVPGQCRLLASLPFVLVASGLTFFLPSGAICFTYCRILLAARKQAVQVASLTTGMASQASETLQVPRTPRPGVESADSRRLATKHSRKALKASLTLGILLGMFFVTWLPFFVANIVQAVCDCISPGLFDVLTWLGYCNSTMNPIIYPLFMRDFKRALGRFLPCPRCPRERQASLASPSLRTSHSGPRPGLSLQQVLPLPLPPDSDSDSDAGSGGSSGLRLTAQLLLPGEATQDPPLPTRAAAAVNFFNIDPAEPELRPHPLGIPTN

SMILES | inhibition [1] [%] | Imax [2] [%] | IC50 [3] | IC50 [4] [nM] | Ki [5] [nM] | IC50 [6] [nM] | Ki [7] [nM] | IC50 [8] [nM] | IC50 [9] [nM] | IC50 [10] [nM]
CC1(C)C/C(=N\NC2=NCCN2)c2cc(NS(=O)(=O)c3c(Cl)nc4sccn34)ccc21 | 77 |  |  |  |  |  |  |  |  | 
Cl.N=C(N)N/N=C1\CCc2ccc(NS(=O)(=O)c3ccc4ccccc4c3)cc21 | > 80 | 127 | > 1000 nM | > 1000 | 62 | 53 |  |  |  | 
C/C(=N\NC(=N)N)c1cn(S(=O)(=O)c2ccc(N)cc2)c2ccccc12 |  |  |  |  |  |  | ≤ 8 |  |  | 
CN1CCOc2ccc(S(=O)(=O)Nc3ccc4c(c3)/C(=N\NC3=NCCN3)CC4)cc21 | > 80 |  |  |  | 70 |  |  |  |  | 

Continued, values first:

inhibition [1] [%] | Imax [2] [%] | IC50 [3] | IC50 [4] [nM] | Ki [5] [nM] | IC50 [6] [nM] | Ki [7] [nM] | IC50 [8] [nM] | IC50 [9] [nM] | IC50 [10] [nM] | SMILES
> 80 | 187 |  | > 1000 | 26 | 581 |  |  |  |  | CN1CCOc2ccc(S(=O)(=O)Nc3ccc4c(c3)/C(=N/NC(=N)N)CC4)cc21
> 80 | 173 | > 1 ×10⁴ nM |  | 2.2 | 176 |  | > 1000 | > 10000 | > 10000 | O=S(=O)(Nc1ccc2c(c1)/C(=N/NC1=NCCN1)CC2)c1c(Cl)nc2sccn12
> 80 | 102 | > 1000 nM | > 1000 | 4.1 | 54 |  |  |  |  | CN(c1ccc2c(c1)/C(=N/NC(=N)N)CC2)S(=O)(=O)c1c(Cl)nc2sccn12.Cl
